Measured values from ChEMBL document CHEMBL5154945, “Discovery and Optimization of Pyrrolopyrimidine Derivatives as Selective Disruptors of the Perinucleolar Compartment, a Marker of Tumor Progression toward Metastasis” (J Med Chem, 2022).
Values joined by “and” are separate entries in the source; they are usually repeats but may differ in a detail not shown here. Equal values may be shown once. Active and inactive are the calls of the source.

Experiments:
[1] = test system: PC-3M; assay: Antiproliferative activity against human PC-3M cells expressing PTB/GFP fusion protein assessed as disruption of RNA synthesis marker RP-194 at 1 uM and measured after 1 hr by DAPI staining based immunofluorescence microscopy; assay type: functional, cell-based
In short: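 50,000 PC3M cells on chamber slides were treated with 1 μM compound for 1 h at 37 °C, then fixed in 4% paraformaldehyde for 15 min, permeabilized with 0.3% Triton X-100 and blocked in 3% BSA. Primary antibodies were anti-RPA194 (1:200) and anti-NOPP140 (1:100), overnight at 4 °C, followed by secondary antibodies and DAPI mounting. Confocal images at 63×, three images of about 200 cells per group; counts of bright objects were normalized to DAPI-stained nuclei.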

[2] = Cytotoxicity against human PC-3M cells expressing PTB/GFP fusion protein assessed as reduction in ATP level and measured after 24 to 48 hrs by ATPlite luminescence assay; assay type: toxicity, cell-based
[3] = Microsomal stability in CD1 mouse liver microsomes assessed as half life measured upto 60 mins in presence of NADPH by LC-MS analysis; conditions: CD1, mouse, liver microsomes
[4] = test system: PC-3M; assay: Cytotoxicity against human PC-3M cells expressing PTB/GFP fusion protein assessed as reduction in ATP level at 20 uM and measured after 24 to 48 hrs by ATPlite luminescence assay; assay type: toxicity, cell-based; conditions: time 24-48 hrs
[5] = Kinetic solubility of compound
[6] = Cmax in female BALB/c mouse at 5 mg/kg, ip at 30 min by LC-MS/MS analysis; assay type: ADME, organism-based; set-up: time 30 min, dose 5 mg/kg, route ip; conditions: in vivo, 0.5 h
In short: (§1)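 Fed female BALB/c mice, about 6–8 weeks old and 25–30 g, received a single IP dose of 5 or 25 mpk in NMP/PEG400/HP-β-CD aqueous vehicle (0.5 mg/mL for the 5 mpk dose). Three mice per time point were sampled up to 48 h by retro-orbital bleed under isoflurane into K2EDTA. Plasma was spun at 2000 g, 4 °C, frozen at -80 °C, and assayed by LC/MS/MS.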

[7] = Cmax in female BALB/c mouse at 25 mg/kg, ip at 30 min by L-MS/MS analysis; assay type: ADME, organism-based; set-up: dose 25 mg/kg, time 30 min, route ip; conditions: in vivo, 0.5 h; in short: as §1
[8] = Tmax in female BALB/c mouse at 5 mg/kg, ip and measured upto 48 hrs by LC-MS/MS analysis; assay type: ADME, organism-based; conditions: in vivo; in short: as §1
[9] = Clast in male C57BL/6 mouse at 50 mg/kg, ip at 48 hrs by LC-MS/MS analysis; conditions: in vivo
[10] = test system: CCRF-CEM; assay: Anticancer activity against human CCRF-CEM cells assessed as cell growth inhibition; assay type: functional, cell-based; conditions: dose 1-100 µM, DDE = dose-dependent effect
[11] = test system: HL-60(TB); assay: Anticancer activity against human HL-60(TB) cells assessed as cell growth inhibition; assay type: functional, cell-based; conditions: dose 1-100 µM, DDE = dose-dependent effect
[12] = test system: K562; assay: Anticancer activity against human K562 cells assessed as cell growth inhibition; assay type: functional, cell-based; conditions: dose 1-100 µM, DDE = dose-dependent effect
[13] = test system: RPMI-8226; assay: Anticancer activity against human RPMI-8226 cells assessed as cell growth inhibition; assay type: functional, cell-based; conditions: dose 1-100 µM, DDE = dose-dependent effect
[14] = test system: EKVX; assay: Anticancer activity against human EKVX cells assessed as cell growth inhibition; assay type: functional, cell-based; conditions: dose 1-100 µM, DDE = dose-dependent effect
[15] = test system: NCI-H226; assay: Anticancer activity against human NCI-H226 cells assessed as cell growth inhibition; assay type: functional, cell-based; conditions: dose 1-100 µM, DDE = dose-dependent effect
[16] = test system: NCI-H322M; assay: Anticancer activity against human NCI-H322M cells assessed as cell growth inhibition; assay type: functional, cell-based; conditions: dose 1-100 µM, DDE = dose-dependent effect
[17] = test system: NCI-H460; assay: Anticancer activity against human NCI-H460 cells assessed as cell growth inhibition; assay type: functional, cell-based; conditions: dose 1-100 µM, DDE = dose-dependent effect
[18] = test system: SW-620; assay: Anticancer activity against human SW-620 cells assessed as cell growth inhibition; assay type: functional, cell-based; conditions: dose 1-100 µM, DDE = dose-dependent effect
[19] = test system: SNB-75; assay: Anticancer activity against human SNB-75 cells assessed as cell growth inhibition; assay type: functional, cell-based; conditions: dose 1-100 µM, DDE = dose-dependent effect
[20] = test system: LOX IMVI; assay: Anticancer activity against human LOX IMVI cells assessed as cell growth inhibition; assay type: functional, cell-based; conditions: dose 1-100 µM, DDE = dose-dependent effect
[21] = test system: Malme-3M; assay: Anticancer activity against human Malme-3M cells assessed as cell growth inhibition; assay type: functional, cell-based; conditions: dose 1-100 µM, DDE = dose-dependent effect
[22] = test system: M14; assay: Anticancer activity against human M14 cells assessed as cell growth inhibition; assay type: functional, cell-based; conditions: dose 1-100 µM, DDE = dose-dependent effect
[23] = test system: SK-MEL-5; assay: Anticancer activity against human SK-MEL-5 cells assessed as cell growth inhibition; assay type: functional, cell-based; conditions: dose 1-100 µM, DDE = dose-dependent effect
[24] = test system: UACC-62; assay: Anticancer activity against human UACC-62 cells assessed as cell growth inhibition; assay type: functional, cell-based; conditions: dose 1-100 µM, DDE = dose-dependent effect
[25] = test system: 786-0; assay: Anticancer activity against human 786-0 cells assessed as cell growth inhibition; assay type: functional, cell-based; conditions: dose 1-100 µM, DDE = dose-dependent effect
[26] = test system: MDA-MB-468; assay: Anticancer activity against human MDA-MB-468 cells assessed as cell growth inhibition; assay type: functional, cell-based; conditions: dose 1-100 µM, DDE = dose-dependent effect
[27] = target: 5-hydroxytryptamine receptor 1E (Homo sapiens) (UniProt P28566); assay: Binding affinity to 5-HT1E receptor (unknown origin) at 10000 nM by radioligand displacement assay relative to control
[28] = target: 5-hydroxytryptamine receptor 2A (Homo sapiens) (UniProt P28223); assay: Binding affinity to 5-HT2A receptor (unknown origin) at 10000 nM by radioligand displacement assay relative to control
[29] = target: 5-hydroxytryptamine receptor 2C (Homo sapiens) (UniProt P28335); assay: Binding affinity to 5-HT2C receptor (unknown origin) at 10000 nM by radioligand displacement assay relative to control
[30] = target: 5-hydroxytryptamine receptor 5A (Homo sapiens) (UniProt P47898); assay: Binding affinity to 5-HT5A receptor (unknown origin) at 10000 nM by radioligand displacement assay relative to control
[31] = target: 5-hydroxytryptamine receptor 6 (Homo sapiens) (UniProt P50406); assay: Binding affinity to 5-HT6 receptor (unknown origin) at 10000 nM by radioligand displacement assay relative to control
[32] = target: Beta-2 adrenergic receptor (Homo sapiens) (UniProt P07550); assay: Binding affinity to beta2 receptor (unknown origin) at 10000 nM by radioligand displacement assay relative to control
[33] = target: Beta-3 adrenergic receptor (Homo sapiens) (UniProt P13945); assay: Binding affinity to beta3 receptor (unknown origin) at 10000 nM by radioligand displacement assay relative to control
[34] = target: D(3) dopamine receptor (Homo sapiens) (UniProt P35462); assay: Binding affinity to D3 receptor (unknown origin) at 10000 nM by radioligand displacement assay relative to control
[35] = target: Muscarinic acetylcholine receptor M4 (Homo sapiens) (UniProt P08173); assay: Binding affinity to M4 receptor (unknown origin) at 10000 nM by radioligand displacement assay relative to control
[36] = target: Sodium-dependent noradrenaline transporter (Homo sapiens) (UniProt P23975); assay: Binding affinity to NET receptor (unknown origin) at 10000 nM by radioligand displacement assay relative to control
[37] = target: Sigma non-opioid intracellular receptor 1 (Homo sapiens) (UniProt Q99720); assay: Binding affinity to sigma1 receptor (unknown origin) at 10000 nM by radioligand displacement assay relative to control
[38] = target: Sodium-dependent dopamine transporter (Homo sapiens, UniProt Q01959); assay: Binding affinity to DAT receptor (unknown origin) by radioligand displacement assay
[39] = mouse, in vivo, ip, 50 mg/kg, 48 h
[40] = in vitro; conditions: human, PC-3M cells expressing PTB/GFP fusion protein

Sequence of 5-hydroxytryptamine receptor 2C (Homo sapiens) (P28335 whole entry): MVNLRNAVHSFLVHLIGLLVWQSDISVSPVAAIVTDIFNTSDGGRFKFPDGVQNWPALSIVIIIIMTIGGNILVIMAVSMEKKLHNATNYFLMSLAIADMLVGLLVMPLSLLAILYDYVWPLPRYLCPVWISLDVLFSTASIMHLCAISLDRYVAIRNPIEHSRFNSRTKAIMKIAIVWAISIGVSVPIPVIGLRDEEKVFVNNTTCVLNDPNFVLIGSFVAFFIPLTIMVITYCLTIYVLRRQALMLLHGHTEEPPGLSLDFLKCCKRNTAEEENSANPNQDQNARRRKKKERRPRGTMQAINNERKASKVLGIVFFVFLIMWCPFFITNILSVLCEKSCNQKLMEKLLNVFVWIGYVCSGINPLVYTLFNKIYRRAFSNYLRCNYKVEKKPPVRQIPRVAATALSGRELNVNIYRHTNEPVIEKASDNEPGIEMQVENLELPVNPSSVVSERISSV
Sequence of 5-hydroxytryptamine receptor 2A (Homo sapiens) (P28223 whole entry): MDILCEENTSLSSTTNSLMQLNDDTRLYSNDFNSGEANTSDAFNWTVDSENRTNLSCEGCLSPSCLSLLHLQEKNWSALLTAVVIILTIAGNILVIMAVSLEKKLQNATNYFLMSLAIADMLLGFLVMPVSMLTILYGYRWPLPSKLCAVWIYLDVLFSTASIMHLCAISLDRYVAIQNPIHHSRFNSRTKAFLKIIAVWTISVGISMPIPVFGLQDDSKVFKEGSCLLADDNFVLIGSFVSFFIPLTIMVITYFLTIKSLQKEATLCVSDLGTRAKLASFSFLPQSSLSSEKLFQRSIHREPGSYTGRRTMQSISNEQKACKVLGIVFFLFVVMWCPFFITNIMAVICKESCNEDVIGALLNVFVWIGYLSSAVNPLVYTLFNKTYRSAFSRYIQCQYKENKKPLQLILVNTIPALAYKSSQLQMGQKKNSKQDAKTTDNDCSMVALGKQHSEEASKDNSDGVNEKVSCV
Sequence of Sodium-dependent noradrenaline transporter (Homo sapiens) (P23975 whole entry): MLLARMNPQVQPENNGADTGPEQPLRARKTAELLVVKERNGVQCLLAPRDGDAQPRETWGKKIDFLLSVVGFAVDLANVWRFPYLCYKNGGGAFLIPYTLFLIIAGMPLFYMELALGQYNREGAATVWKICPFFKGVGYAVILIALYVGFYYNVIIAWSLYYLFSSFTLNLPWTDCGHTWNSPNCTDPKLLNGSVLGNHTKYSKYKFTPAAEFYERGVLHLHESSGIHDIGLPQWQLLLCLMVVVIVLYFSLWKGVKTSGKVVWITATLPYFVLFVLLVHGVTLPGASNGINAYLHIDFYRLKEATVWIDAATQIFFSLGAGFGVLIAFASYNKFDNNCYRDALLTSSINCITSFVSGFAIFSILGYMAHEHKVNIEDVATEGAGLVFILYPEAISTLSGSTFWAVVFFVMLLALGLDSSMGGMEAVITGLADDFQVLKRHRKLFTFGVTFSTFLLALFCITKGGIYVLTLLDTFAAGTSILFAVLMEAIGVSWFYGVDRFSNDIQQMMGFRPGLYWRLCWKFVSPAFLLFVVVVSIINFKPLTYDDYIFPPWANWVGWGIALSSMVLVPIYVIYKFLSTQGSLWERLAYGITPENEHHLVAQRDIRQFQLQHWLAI
Sequence of Sodium-dependent dopamine transporter (Q01959 whole entry): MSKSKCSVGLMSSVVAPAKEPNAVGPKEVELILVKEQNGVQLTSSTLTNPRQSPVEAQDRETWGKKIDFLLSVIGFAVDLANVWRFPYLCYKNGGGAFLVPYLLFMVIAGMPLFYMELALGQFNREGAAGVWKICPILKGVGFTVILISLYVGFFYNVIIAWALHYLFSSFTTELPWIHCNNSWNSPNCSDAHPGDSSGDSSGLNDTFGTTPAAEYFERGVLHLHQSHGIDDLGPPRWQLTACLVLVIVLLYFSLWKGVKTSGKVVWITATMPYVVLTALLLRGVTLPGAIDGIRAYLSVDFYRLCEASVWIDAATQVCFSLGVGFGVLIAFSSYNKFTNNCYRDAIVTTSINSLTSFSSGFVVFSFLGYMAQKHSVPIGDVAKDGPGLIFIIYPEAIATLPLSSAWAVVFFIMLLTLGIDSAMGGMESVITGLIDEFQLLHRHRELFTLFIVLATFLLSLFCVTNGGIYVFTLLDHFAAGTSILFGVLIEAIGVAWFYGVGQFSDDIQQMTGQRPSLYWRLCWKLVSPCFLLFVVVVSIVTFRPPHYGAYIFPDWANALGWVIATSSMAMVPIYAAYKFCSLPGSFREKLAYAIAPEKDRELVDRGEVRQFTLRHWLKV
Sequence of Muscarinic acetylcholine receptor M4 (Homo sapiens) (P08173 whole entry): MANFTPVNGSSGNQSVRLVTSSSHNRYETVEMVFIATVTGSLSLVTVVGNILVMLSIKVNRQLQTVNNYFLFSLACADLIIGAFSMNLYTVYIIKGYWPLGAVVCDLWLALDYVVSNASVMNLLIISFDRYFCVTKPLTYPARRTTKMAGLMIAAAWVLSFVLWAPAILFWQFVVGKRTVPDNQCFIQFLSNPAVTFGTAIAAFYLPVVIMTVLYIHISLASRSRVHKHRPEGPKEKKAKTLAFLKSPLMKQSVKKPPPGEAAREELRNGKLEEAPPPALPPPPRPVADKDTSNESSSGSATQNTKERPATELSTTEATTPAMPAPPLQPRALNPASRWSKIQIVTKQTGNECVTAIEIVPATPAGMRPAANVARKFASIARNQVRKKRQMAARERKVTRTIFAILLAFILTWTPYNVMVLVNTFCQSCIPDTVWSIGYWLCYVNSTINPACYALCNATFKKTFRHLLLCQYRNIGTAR
Sequence of 5-hydroxytryptamine receptor 1E (Homo sapiens) (P28566 whole entry): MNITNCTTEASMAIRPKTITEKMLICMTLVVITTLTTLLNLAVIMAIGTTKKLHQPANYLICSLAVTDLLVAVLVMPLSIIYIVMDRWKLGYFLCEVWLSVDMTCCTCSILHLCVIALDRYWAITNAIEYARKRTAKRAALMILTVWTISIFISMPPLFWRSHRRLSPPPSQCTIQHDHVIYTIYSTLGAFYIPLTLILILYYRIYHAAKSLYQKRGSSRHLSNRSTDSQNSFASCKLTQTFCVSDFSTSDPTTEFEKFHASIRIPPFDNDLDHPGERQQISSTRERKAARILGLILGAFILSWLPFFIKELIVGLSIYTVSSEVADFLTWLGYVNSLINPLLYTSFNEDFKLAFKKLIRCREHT
Sequence of Sigma non-opioid intracellular receptor 1 (Homo sapiens) (Q99720 whole entry): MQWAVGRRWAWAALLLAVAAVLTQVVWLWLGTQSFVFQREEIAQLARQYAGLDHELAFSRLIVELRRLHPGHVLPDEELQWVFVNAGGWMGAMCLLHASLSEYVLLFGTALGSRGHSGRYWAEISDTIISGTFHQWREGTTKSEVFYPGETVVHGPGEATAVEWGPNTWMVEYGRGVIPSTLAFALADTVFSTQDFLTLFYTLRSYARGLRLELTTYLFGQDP
Sequence of Beta-3 adrenergic receptor (Homo sapiens) (P13945 whole entry, looked up): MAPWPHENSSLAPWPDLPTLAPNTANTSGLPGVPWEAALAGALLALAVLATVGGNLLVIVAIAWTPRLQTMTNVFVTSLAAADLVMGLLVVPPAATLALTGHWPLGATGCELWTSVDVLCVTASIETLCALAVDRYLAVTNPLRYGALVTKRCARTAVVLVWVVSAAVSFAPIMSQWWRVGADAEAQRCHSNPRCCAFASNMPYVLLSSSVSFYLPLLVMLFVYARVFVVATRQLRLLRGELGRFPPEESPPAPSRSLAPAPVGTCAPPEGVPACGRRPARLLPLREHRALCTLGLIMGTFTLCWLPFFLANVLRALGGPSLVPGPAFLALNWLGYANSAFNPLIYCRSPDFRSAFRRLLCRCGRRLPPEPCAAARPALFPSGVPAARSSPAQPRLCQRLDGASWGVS
Sequence of Beta-2 adrenergic receptor (Homo sapiens) (P07550 whole entry, looked up): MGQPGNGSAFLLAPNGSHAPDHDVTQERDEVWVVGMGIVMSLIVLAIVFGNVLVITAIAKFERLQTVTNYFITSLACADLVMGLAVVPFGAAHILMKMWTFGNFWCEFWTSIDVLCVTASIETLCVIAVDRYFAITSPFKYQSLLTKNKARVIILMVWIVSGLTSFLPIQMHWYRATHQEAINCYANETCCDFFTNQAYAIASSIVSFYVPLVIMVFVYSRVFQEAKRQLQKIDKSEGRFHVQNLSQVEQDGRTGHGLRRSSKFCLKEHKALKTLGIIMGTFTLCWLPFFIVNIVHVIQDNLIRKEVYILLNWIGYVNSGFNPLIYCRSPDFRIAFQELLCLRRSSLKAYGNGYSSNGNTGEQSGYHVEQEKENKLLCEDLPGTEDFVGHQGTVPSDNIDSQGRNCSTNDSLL
Sequence of D(3) dopamine receptor (Homo sapiens) (P35462 whole entry): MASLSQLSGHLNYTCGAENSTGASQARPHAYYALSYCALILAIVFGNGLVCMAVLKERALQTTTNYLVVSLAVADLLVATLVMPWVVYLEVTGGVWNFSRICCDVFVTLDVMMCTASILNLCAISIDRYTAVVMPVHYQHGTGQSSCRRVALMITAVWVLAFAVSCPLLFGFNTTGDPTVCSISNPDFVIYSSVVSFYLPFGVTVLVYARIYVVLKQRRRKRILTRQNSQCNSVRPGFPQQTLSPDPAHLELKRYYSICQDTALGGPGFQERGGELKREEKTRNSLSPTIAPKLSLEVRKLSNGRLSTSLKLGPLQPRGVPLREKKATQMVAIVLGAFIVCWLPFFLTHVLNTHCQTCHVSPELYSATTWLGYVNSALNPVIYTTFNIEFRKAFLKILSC
Sequence of 5-hydroxytryptamine receptor 5A (Homo sapiens) (P47898 whole entry): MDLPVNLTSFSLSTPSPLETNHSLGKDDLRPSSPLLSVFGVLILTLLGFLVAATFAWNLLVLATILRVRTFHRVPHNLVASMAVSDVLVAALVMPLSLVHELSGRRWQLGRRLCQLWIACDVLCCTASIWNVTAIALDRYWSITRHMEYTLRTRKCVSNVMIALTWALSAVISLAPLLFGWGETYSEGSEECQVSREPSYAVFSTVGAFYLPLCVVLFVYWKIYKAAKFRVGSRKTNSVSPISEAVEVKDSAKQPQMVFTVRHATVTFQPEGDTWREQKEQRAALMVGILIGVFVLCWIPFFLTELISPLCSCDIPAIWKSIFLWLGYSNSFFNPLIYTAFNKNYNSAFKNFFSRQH

N=c1c2c(-c3ccccc3)c(-c3ccccc3)n(Cc3ccccc3)c2ncn1[C@H]1CC[C@H](O)CC1 [ML-246]
active: Activity [1] | Activity [10] Dde | Activity [11] Dde | Activity [12] Dde | Activity [13] Dde | Activity [14] Dde | Activity [15] Dde | Activity [16] Dde | Activity [17] Dde | Activity [18] Dde | Activity [19] Dde | Activity [20] Dde | Activity [21] Dde | Activity [22] Dde | Activity [23] Dde | Activity [24] Dde | Activity [25] Dde | Activity [26] Dde
910 nM: Cmax [6]
2 h: half-life at 1 h [3]
> 99 µM and > 47 µg/mL: solubility kinetic [5]
38.3: selectivity ratio [40]
6170 nM: Cmax [7]
Toxic: Activity [4]
7.65 µM: IC50 [2]
0.25 h: Tmax [8]
1320 nM: concentration at 48 h [9]
3.41 µM: Ki [38]
< 50%: Activity [27] | Activity [28] | Activity [29] | Activity [30] | Activity [31] | Activity [32] | Activity [33] | Activity [34] | Activity [35] | Activity [36] | Activity [37]
231.77 µM·h: AUC [39]
